Only a selection was taken, and hits are over-represented in it overall.
HCT116 PTEN-null: growth suppression of PTEN-null HCT116, primary screen, cell-based, CellTiter-Glo; HCT116 PTEN-null viability, 60 h; hits give low values; viability, % at 10 µM; actives 1.2% (n = 140,000);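 active = viability at or below a set limit, 4 SD under the median of all tested compounds, cut at about 3.7% in these data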;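 also: PTEN knockout HCT116 line with beta catenin targeted HCT116 as companion control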
Fibroblast inh: antiproliferative effect on LL 47 fibroblasts – human, LL 47 cells, CellTiter-Glo luminescence, primary screen | LL 47 human lung fibroblast viability, ATP luminescence; hits give low values | viability, % at 10 µM | actives 1.1% (n = 85,000) | AID 719, 2007;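 active = viability at or below 50% in the single dose screen; inactive = viability above 50%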;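 also: compound exposure lasted 72 h before the ATP readout; 100% = median luminescence of untreated cell-only wells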
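Signal: luminescent ATP detection, CellTiter-Glo; assay system: LL 47 human lung fibroblasts; input: 1,150 cells/well; incubation: overnight cell rest, 72 h compound treatment at 37 °C; measure: % viability versus median cells-only luminescence; medium: IMEM growth medium with 15% fetal bovine serum; dosing: compound addition at 0.1% DMSO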
HUVEC prolif 384: inhibitors of HUVEC proliferation, primary screen, cell-based, 384-well; viability, % at 10 µM (by protocol); actives 1.1% (n = 86,000); CellTiter-Glo luminescence, 72 h; hits give low values;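 active = viability at or below 30%; inactive = viability above 30%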;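 also: 100% = median luminescence of DMSO-only cell control wells on each plate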
H69AR growth 86K: proliferation blockers of H69AR lung cancer cells, primary screen, cell-based, human, 86K library; actives 6% (n = 85,000); AID 598, 2007; viability, % at 10 µM; H69AR lung tumor viability, ATP luminescence, 72 h; hits give low values;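 active = viability at or below 40%; inactive = viability above 40%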;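 also: multidrug resistant small cell line overexpressing MRP-1 efflux transporter; 100% = mean luminescence of untreated control wells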
HCT116 bCat-KO: primary screen for growth suppressors in beta-catenin knockout HCT116 cells (colon tumor, human) | AID 818, 2007 | HCT116 beta-catenin knockout viability, CellTiter-Glo, 60 h; hits give low values | viability, % at 10 µM | actives 1.5% (n = 140,000);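 active = viability at or under a set limit, the compound median less 4 SD, cut at about 6% in these data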;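 also: 0% = Hyamine 1622 control at 20 µM and 100% = untreated cell control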
* marks the source's active call; other numbers are inactive results; . = not tested or not shown.

SMILES | HCT116 PTEN-null | Fibroblast inh | HUVEC prolif 384 | H69AR growth 86K | HCT116 bCat-KO
OCCN1CCN(c2nc(-c3ccccc3)c3cc(Cl)ccc3n2)CC1 | 71 | 94 | 34 | 8.3* | 73
O=C(c1ccccc1)c1nc[nH]c1C(=O)Nc1ccccc1 | 25 | 71 | 86 | 24* | 25
COc1ccc(CCCC(=O)NCc2ccccc2)cc1C | 29 | . | . | . | 32
COc1ccc(CNC(=O)C(C#N)c2nc3ccccc3nc2N2CCN(C)CC2)cc1 (stereo not drawn) | 45 | 93 | 4.2* | 34* | 36
O=C(NCC(c1cccs1)N1CCOCC1)c1cc([N+](=O)[O-])ccc1Cl (stereo not drawn) | 91 | . | . | . | 87
O=C(CN1CCCC(O)C1)N1c2ccccc2Sc2ccc(C(F)(F)F)cc21 (stereo not drawn) | 91 | 95 | 97 | 109 | 94
CCOc1ccccc1C(=O)N(Cc1ccccc1)Cc1cc2cc3c(cc2[nH]c1=O)OCCO3 | . | 26* | 19* | 9.0* | .
COc1ccc(-c2coc3cc(OC)cc(O)c3c2=O)cc1 | 88 | 99 | 111 | 88 | 78
COc1ccc2nc(NC(=O)CSc3nc4ccccc4o3)sc2c1 | 103 | 95 | 86 | 7.1* | 99
O=C(/C=C/c1ccccc1)/C=C/c1ccccc1 | 0.7* | . | . | . | 0.8*
COc1cc(CN(C2CCCCC2)S(=O)(=O)c2ccc(S(=O)(=O)N(C)C3CCCCC3)cc2)cc(OC)c1OC | 94 | . | . | . | 88
Cc1ccc(NC(=O)/C(=C/c2cccc([N+](=O)[O-])c2)NC(=O)C2CCCCC2)c(C)c1 | 67 | 9.6* | 33 | 27* | 64
COc1ccc(-c2n[nH]c(C)c2-c2cc(OC)ccc2O)cc1 | 99 | 99 | 95 | 99 | 113
CCCCCn1c(SCC#N)nc2cc(C(=O)NC3CCCCC3)ccc2c1=O | . | 48* | 67 | 53 | .
Cc1ccc(N=Nc2ccc(O)c3ncccc23)cc1 | 12 | . | . | . | 18
CCOC(=O)c1c(NC(=S)NC(=O)c2ccc(Cn3cc(Cl)cn3)o2)sc2c1CCCCC2 | 6 | . | . | . | 2.4*
CCOc1cc(S(=O)(=O)NCc2ccc(OC)cc2)c(OCC)cc1-n1cnnn1 | 33 | 56 | 58 | 22* | 48
Clc1ccc(C(c2ccccc2)N2CCNCC2)cc1 (stereo not drawn) | 30 | 88 | 83 | 37* | 36
CCN(CC)c1ccc(C2Nc3cccc4cccc(c34)N2)c(O)c1 | . | 97 | 74 | 19* | .
CC(C)Cn1c(=O)c(C(=O)Nc2ccncc2)c(O)c2ccccc21 | . | 65 | 62 | 9.8* | .
Cc1ccc(C2c3c(-c4ccccc4O)n[nH]c3C(=O)N2Cc2ccncc2)cc1 (stereo not drawn) | 21 | 57 | 49 | 7.6* | 25
Cc1ccc(S(=O)(=O)N2CCC(=O)N(C(COCc3ccc(C(F)(F)F)cc3)Cc3ccccc3)CC2)cc1 (stereo not drawn) | 58 | . | . | . | 60
COc1ccc(NC2=NCC(Cc3ccc(Br)cc3)S2)cc1 (stereo not drawn) | 42 | . | . | . | 55
CCCC1(c2ccccc2)NC(=O)N(CC(=O)Nc2sc(-c3ccccc3)cc2C(=O)OCC)C1=O (stereo not drawn) | 37 | 22* | 22* | 34* | 36
CCOc1ccc(-n2nc3c(=O)n(CCN4CCCCC4)nc(C)c3c2C)cc1 | 100 | . | . | . | 92
SMILES | HCT116 PTEN-null | Fibroblast inh | HUVEC prolif 384 | H69AR growth 86K | HCT116 bCat-KO
CN(CCOc1ccc(-c2ccn(S(=O)(=O)c3cccc4ccccc34)n2)cc1)c1ccccn1 | 82 | . | . | . | 85
Cc1c(N(C)C)nc2ccccc2c1N | 106 | . | . | . | 105
Clc1cc(Cl)cc(C2=NCCC(c3ccccc3)O2)c1 (stereo not drawn) | 80 | . | . | . | 81
Cc1nc2cc(N3CCCCC3)c(NC(=O)c3ccncc3)cc2c(=O)n1Cc1ccc(Cl)cc1 | 1.1* | . | . | . | 1.2*
COc1ccc(-c2[nH]ncc2Oc2ccccc2OC)c(O)c1 | 91 | 101 | 98 | 39* | 82
Cc1nc2c(n1C1CCCCC1)C(=O)c1ccccc1C2=O | 43 | . | . | . | 57
CCOC(=O)C1=C(CC)Nc2ccccc2N=C1NC(=O)Cn1cnc2ccccc2c1=O | 74 | 103 | 100 | 97 | 79
CCN1CCCC1CNC(=O)c1cc2c(-c3cccc(OC)c3)nn(C)c2s1 (stereo not drawn) | 4 | 70 | 47 | 60 | 2.6*
Cc1cccn2c(=O)c3cc(C(=O)NCCCN4CCCC4=O)n(C)c3nc12 | 83 | 107 | 86 | 82 | 85
Cc1ccc2cc(CN(CC3CCCO3)S(=O)(=O)c3c(C)ccc4nsnc34)c(=O)[nH]c2c1 (stereo not drawn) | 102 | 89 | 107 | 82 | 83

Screens from PubChem.
